Reference: ChEMBL document CHEMBL3351998, “Discovery of potent and specific dihydroisoxazole inhibitors of human transglutaminase 2” (J Med Chem, 2014)

Legend:
[1] = target: T1, Protein-glutamine gamma-glutamyltransferase 2 (Mus musculus) (UniProt P21981); assay: Inhibition of mouse transglutaminase 2 using ((benzyloxy)carbony l)-L-glutaminylglycine peptide substrate assessed as Kinh/Ki ratio by GDH coupled assay
T1 sequence (whole entry): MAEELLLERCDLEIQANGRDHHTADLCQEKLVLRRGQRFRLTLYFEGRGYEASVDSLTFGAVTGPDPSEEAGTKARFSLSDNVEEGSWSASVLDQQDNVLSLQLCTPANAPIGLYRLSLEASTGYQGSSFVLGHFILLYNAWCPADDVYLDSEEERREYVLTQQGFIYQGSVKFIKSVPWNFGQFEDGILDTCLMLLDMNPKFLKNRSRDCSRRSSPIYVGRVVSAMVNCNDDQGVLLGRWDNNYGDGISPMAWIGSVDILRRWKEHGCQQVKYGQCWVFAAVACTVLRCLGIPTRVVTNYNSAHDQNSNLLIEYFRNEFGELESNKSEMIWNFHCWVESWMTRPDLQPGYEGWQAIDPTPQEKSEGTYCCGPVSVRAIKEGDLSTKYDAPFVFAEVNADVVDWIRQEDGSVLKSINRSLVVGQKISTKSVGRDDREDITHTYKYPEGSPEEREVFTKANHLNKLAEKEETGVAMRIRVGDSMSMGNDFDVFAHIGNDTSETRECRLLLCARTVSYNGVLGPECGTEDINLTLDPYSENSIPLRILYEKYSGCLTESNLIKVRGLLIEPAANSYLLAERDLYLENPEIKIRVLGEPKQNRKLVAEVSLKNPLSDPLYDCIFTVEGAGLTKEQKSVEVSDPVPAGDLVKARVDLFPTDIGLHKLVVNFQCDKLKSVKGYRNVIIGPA
In short: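 Human TG2 (V224G variant) or codon-optimized murine TG2, E. coli-expressed, final ~0.34 and 0.22 μM respectively. Buffer: 200 mM MOPS pH 7.2, 5 mM CaCl2, 10 mM α-ketoglutarate, 300 μM NADH, 36 U/mL bovine GDH. Z-Gln-Gly at 10/20 mM. Inhibitors typically at 100/33.3/11.1/3.7 μM, 1% DMSO, added after ≥5 min pre-equilibration. A340 progress curves fitted to exponential decay; kinh/Ki from irreversible inhibition model.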

[2] = Half life in CD-1 mouse at 50 mg/kg, po; type: ADME, organism-based; set-up: dose 50 mg/kg, route oral; conditions: in vivo
In short: (§1)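 Male CD-1 mice (6−8 weeks, cohorts of five) fasted ~6 h, then gavaged (10 μL/g) with inhibitor mixtures at 50 mg/kg each compound. Vehicle: 25 mg/mL per compound in 1 M HCl/10% Tween-80/25% ethanol, diluted 5-fold into 0.94% methylcellulose in 250 mM trisodium citrate. Blood sampled at 5, 20 (saphenous) and 60 min (cardiac). Plasma quantified by LC-MS (ESI-QTOF) against standard curves.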

[3] = target: T2, Coagulation factor XIII A chain (Homo sapiens) (UniProt P00488); assay: Inhibition of human factor 13a using QEQVSPLSLLK peptide substrate assessed as Kinh/Ki ratio by GDH coupled assay
T2 sequence (whole entry): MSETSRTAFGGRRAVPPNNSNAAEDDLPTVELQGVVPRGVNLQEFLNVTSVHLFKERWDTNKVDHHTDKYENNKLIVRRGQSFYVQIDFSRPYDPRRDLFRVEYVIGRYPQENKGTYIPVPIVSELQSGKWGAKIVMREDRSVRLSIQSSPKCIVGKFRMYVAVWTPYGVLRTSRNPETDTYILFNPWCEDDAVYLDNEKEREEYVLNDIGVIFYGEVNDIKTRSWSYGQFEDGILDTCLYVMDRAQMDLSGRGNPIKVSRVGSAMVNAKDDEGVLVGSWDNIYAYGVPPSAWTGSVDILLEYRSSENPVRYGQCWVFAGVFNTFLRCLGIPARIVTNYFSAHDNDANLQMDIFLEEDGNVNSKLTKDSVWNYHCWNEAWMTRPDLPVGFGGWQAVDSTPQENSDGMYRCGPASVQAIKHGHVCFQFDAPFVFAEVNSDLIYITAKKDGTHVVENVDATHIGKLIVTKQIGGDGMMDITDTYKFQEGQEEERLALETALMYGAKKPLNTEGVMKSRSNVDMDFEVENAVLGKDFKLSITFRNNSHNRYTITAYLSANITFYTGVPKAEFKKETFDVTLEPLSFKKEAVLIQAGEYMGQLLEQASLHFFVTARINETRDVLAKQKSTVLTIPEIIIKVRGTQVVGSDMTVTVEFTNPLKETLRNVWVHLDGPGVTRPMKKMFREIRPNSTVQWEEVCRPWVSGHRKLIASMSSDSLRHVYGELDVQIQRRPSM

[4] = Plasma concentration in CD-1 mouse at 50 mg/kg, po after 20 mins; type: ADME, organism-based; set-up: dose 50 mg/kg, route oral; in short: as §1
[5] = Plasma concentration in CD-1 mouse at 50 mg/kg, po after 5 mins; type: ADME, organism-based; set-up: dose 50 mg/kg, route oral; in short: as §1

Row | Compound | Ratio [1] | half-life [2] | Ratio [3] | concentration at 20 min [4] | concentration at 5 min [5]
1 | O=C(NC[C@@H]1CC(Br)=NO1)[C@@H]1C[C@@H](OCc2ccccc2)CN1C(=O)OCc1cnc2ccccc2c1 | 0.5 | 15 min | 15.5 | – | –
2 | O=C(NC[C@@H]1CC(Br)=NO1)[C@@H]1C[C@@H](O)CN1C(=O)OCc1cnc2ccccc2c1 | 0.5 | 15 min | 11.1 | – | –
3 | O=C(N[C@@H]1C[C@@H](C(=O)NC[C@@H]2CC(Br)=NO2)N(C(=O)OCc2cnc3ccccc3c2)C1)c1cccnc1 | 0.68 | 15 min | 10.6 | – | –
4 | O=C(N[C@@H]1C[C@@H](C(=O)NC[C@@H]2CC(Br)=NO2)N(C(=O)OCc2cnc3ccccc3c2)C1)c1ccc(O)cc1 | 1.3 | 15 min | 9.4 | – | –
5 | O=C(NC[C@@H]1CC(Br)=NO1)[C@@H]1C[C@H](F)CN1C(=O)OCc1cnc2ccccc2c1 | 0.43 | 15 min | 7 | 2100 ng/mL | 2900 ng/mL
6 | O=C(NC[C@@H]1CC(Br)=NO1)[C@@H]1C[C@@H](c2ccccc2)CN1C(=O)OCc1cnc2ccccc2c1 | 1.5 | 15 min | 25.4 | – | –
7 | O=C(NC[C@@H]1CC(Br)=NO1)[C@@H]1C[C@@H](c2ccc(O)cc2)CN1C(=O)OCc1cnc2ccccc2c1 | 1.4 | 15 min | 38.7 | – | –
8 | O=C(NC[C@@H]1CC(Br)=NO1)[C@@H]1CCCN1C(=O)OCc1cnc2ccccc2c1 | 0.5 | 15 min | 8.3 | 1200 ng/mL | 2100 ng/mL
